# b-catenin transl = modulators of beta-catenin nuclear translocation, primary screen, imaging, HeLa cells, immunofluorescence, high-content | nuclear translocation activity, % at 5 µM | actives 0.3% (n = 190,000) | AID 1665, 2009;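 active means nuclear translocation activity above 50% at 5 µM, with a well cell count of 50 or more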;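 further: per-cell ratio of nuclear to cytoplasmic median beta-catenin stain intensity; plate controls were DMSO negative control for no effect and GSK-3 inhibitor IX positive control for full effect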
#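 System: Human HeLa cells, endogenous beta-catenin | Compound dosing: 5 µM primary, 0.02–20 µM confirmation | Timing: 24 h compound exposure at 37°C, 5% CO2 | Measured by: Fluorescence imaging of beta-catenin antibody stain plus DAPI | Read-out basis: % activation of per-cell nuclear versus cytoplasmic median beta-catenin signal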
# EP2 modulator = EP2 receptor modulators, cAMP readout, primary screen, cell-based, HTRF cAMP, PGE2 stimulation; induction, % at 25 µM; actives 0.83% (n = 260,000); EP2-expressing cells, cAMP HTRF FRET, PGE2 co-stimulation; Prostaglandin E2 receptor EP2 subtype (Homo sapiens), P43116; AID 940, 2007;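 active means compounds whose cAMP rise, as percent of the full-agonist control response, exceeds 60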;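 further: rat C6 glioma line stably carrying human EP2 under a CMV promoter; the protocol text gives 20 µM as final concentration; 100% = response of wells given 1 µM PGE2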
# Target sequence (P43116 whole entry, looked up): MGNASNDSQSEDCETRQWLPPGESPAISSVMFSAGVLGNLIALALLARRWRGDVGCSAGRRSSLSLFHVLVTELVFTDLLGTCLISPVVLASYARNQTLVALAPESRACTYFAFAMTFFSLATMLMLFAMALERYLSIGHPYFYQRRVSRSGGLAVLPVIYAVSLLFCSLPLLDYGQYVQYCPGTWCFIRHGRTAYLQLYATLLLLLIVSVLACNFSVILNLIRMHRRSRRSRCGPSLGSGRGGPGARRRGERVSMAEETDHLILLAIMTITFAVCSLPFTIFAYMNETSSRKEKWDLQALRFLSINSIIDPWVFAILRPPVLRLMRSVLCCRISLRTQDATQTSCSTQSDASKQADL
# TbHK1 inh = Trypanosoma brucei hexokinase 1 inhibitors, primary screen, biochemical, G6PDH-coupled NADH absorbance, MLSCN library | actives 0.11% (n = 220,000) | recombinant TbHK1, G6PDH-coupled NADH A340 | hexokinase 1 [Trypanosoma brucei] | inhibition, % at 10 µM;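 active means inhibition of 50% or more in the single-dose primary screen; inactive means inhibition below 50%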
# PGE2 EP2 inh = human EP2 receptor antagonists, primary screen, TR-FRET cAMP, C6 glioma cells. actives 0.52% (n = 260,000). inhibition, % at 25 µM. C6 glioma cells expressing human EP2; cells stimulated with saturating PGE2;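 active means percent inhibition above 40 after rounding to a whole number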;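 further: rat C6 glioma host cells with rolipram phosphodiesterase inhibitor present; the protocol text gives 20 µM as final concentration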
# HMGR II inh = inhibitors of E. faecalis class II HMGR, primary screen, biochemical, Enterococcus faecalis. inhibition, % at 10 µM. purified E. faecalis HMGR, NADPH absorbance 340 nm kinetic. HMG-CoA reductase (Enterococcus faecalis, mvaE). actives 0.41% (n = 190,000);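 active means inhibition above a set limit, the median over all tested compounds plus 3 SD, cut at about 9.5% in these data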;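 further: enzyme runs in reverse so mevalonate oxidation gives rising NADPH absorbance; 0% = complete reaction with DMSO and 100% = background rate lacking mevalonate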
# MT stabilize HCS = microtubule stabilizers in HeLa cells, primary screen, imaging, high-content imaging. HeLa tubulin immunostaining HCS, 24 h; share of cells brighter than vehicle mean+2SD. % tubulin-high responders, % at 10 µM. actives 0.83% (n = 200,000);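 active means plate Z-score above 3 for both tubulin-high and condensed-nucleus cell shares, with cell loss under 80%, at 10 µM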;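 further: anti alpha tubulin signal scored within the nucleus-defined area of each cell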
# An asterisk follows results filed as active; . = no result shown. The list is not random: actives were taken first. Their share in the collection is about 2.4%.
SMILES,b-catenin transl,EP2 modulator,TbHK1 inh,PGE2 EP2 inh,HMGR II inh,MT stabilize HCS
COc1cc(C(=O)N/N=C/c2cc([N+](=O)[O-])cs2)cc(OC)c1OC,29,6,-30,8,-8,20*
N#C/C(=C\c1cccnc1)c1nc2c(s1)CCCC2,-1,-47,-16,1,1,2
Cc1cc(C)nc(N/N=C2/CCCC/C2=C\c2ccccc2)n1,-2,-54,-13,5,14*,6
Cc1ccc(C2(C(=O)N[C@H](Cn3nc(-c4cccs4)ccc3=O)C(C)C)CC2)cc1,.,76*,.,5,.,.
Cc1c(-c2ccc(Cl)cc2)oc(=O)c2c(N)n(-c3ccccc3)nc12,3,-6,-16,10,-3,2
Cc1ccccc1-n1cnc2cc(NCc3cccs3)ccc21,15,5,-4,3,-2,27*
CCOc1ccc2c(c1)sc(N)[n+]2Cc1cc(C)cc2cccnc12,152*,46,10,5,-11,14*
Cc1cccc(C(=O)N2CCC(=O)N(C(COCc3ccccc3)Cc3ccccc3)CC2)c1 (stereo not given),.,23,-3,12,15*,2
CCOC(=O)c1[nH]c(C)c(/C(O)=C2\C(=O)C(=O)N(CCCN3CCOCC3)C2c2cccs2)c1C (stereo not given),-5,14,-30,88*,.,.
COc1ccc(NC(=O)/C(C#N)=C\C=C\c2ccco2)cc1,9,16,-17,5,0,19*
CCOC(=O)c1c(NC(=O)CSc2nnc(C)s2)sc2c1CCC(CC)C2 (stereo not given),2,45,1,7,14*,2
COc1ccc(S(=O)(=O)Nc2cc3c(cc2C(C)=O)OCO3)cc1,1,-21,-9,2,-8,42*
CC(=O)Nc1ccc(CN2CCc3nc(N4CCC(C)CC4)[nH]c(=O)c3C2)cc1,.,-31,.,4,.,.
CCCCN(CCCC)c1nc(-c2ccncc2)nc2ccccc12,-2,68*,-9,8,.,.
Cc1ccc(Cl)c(OCC(=O)OCC(=O)NC2CCCc3ccccc32)c1 (stereo not given),0,8,-5,19,13*,5
Nc1nonc1-n1nnc(C(=O)O)c1-c1cccs1,.,20,1,10,10*,2
COc1cccc(-c2cccc(NS(=O)(=O)c3ccc4c(c3)CCC(=O)N4)c2)c1,.,-99,.,9,.,.
COc1ccc(-n2c(C)nnc2SCC(=O)Nc2cccc(C)c2C)cc1,.,-14,.,3,.,.
CC1CCN(c2nc3c(c(=O)[nH]2)CCN(Cc2cc(Br)cs2)C3)CC1,.,-20,.,.,.,.
Cc1cc(C)cc(-n2c3nc4ccccc4nc3c3c(=O)n(Cc4ccco4)cnc32)c1,0,7,-10,18,17*,2
Cc1ccc2cc(CN(Cc3ccccc3)Cc3nnnn3C3CCCC3)c(=O)[nH]c2c1,0,62*,-13,6,-2,7
NCOC(=O)Cc1ccc(Br)cc1,.,10,.,54*,.,.
CC1=NN(c2ccc(C)cc2C)C(=O)C1C(c1ccccc1)C1C(=O)N(c2ccc(C)cc2C)N=C1C (stereo not given),2,8,-4,5,9.6*,2
O=S(=O)(NC1CCCC1)c1ccc(S(=O)(=O)N2CCCC(O)C2)cc1 (stereo not given),.,-49,.,8,.,.
Cc1ccc2nsnc2c1N,0,14,3,6,18*,2
Clc1ccc(Cn2cc(/C=N/n3cnnc3)c3ccccc32)cc1,6,37,-12,12,1,3
COc1ccc2c(c1)N(CC[C@H]1CCCCN1C)c1ccccc1S2,.,-55,.,41*,.,.
COCCCN1C(=O)C(O)=C(C(=O)c2cccs2)C1c1ccc(O)c(OC)c1 (stereo not given),.,9,.,12,.,.
CCNC(=S)/N=C(/Nc1ccccc1)Nc1nc(C)cc(C)n1,2,70*,-2,7,.,.
CN1CCN(C(=O)C(=O)Nc2ccccn2)CC1,.,9,.,12,.,.
